pIC50: −log10 of the molar value. Calls of active or inactive are those of the source. The rule behind the calls is not given here.
Key:
[1] = target: Cathepsin B (Homo sapiens) (UniProt P07858); test: Inhibition of cathepsin B assessed as ratio of pseudo-first-order inhibition rate constant to inhibitor concentration
[2] = target: Lys-gingipain HG66 (Porphyromonas gingivalis) (UniProt P72197); test: Inhibition of Porphyromonas gingivalis gingipain K assessed as ratio of pseudo-first-order inhibition rate constant to inhibitor concentration
Method in brief: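 Gingipain K diluted to 4.61 nM in 0.2 M Tris-HCl, 0.1 M NaCl, 5 mM CaCl2, 2 mM DTT, pH 8.0 and incubated with inhibitor (DMSO) at room temperature; aliquots taken at intervals into buffer with Suc-Ala-Phe-Lys-AMC; fluorescence at 465 nm; pseudo-first-order kinetics.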

[3] = Stability assessed as half life in citrate phosphate buffer at pH 6.8 in presence of dithiothreitol; type: physicochemical; conditions: citrate phosphate buffer with dithiothreitol
[4] = Inhibition of Ixodes ricinus AE expressed in Pichia pastoris after 20 mins
Method in brief: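 Recombinant AE zymogens expressed in Pichia pastoris; SmAE and TvAE1 autoactivated in 0.5 M sodium acetate, 4 mM DTT, pH 4.5, 37 °C, 3 h to overnight; IrAE used without activation. Buffer 0.1 M citrate phosphate, 4 mM DTT, pH 6.8 (SmAE, TvAE1) or pH 5.5 (IrAE). Inhibitor 2.0–0.0002 µM final, 20 min preincubation at room temperature; 10 µM final Cbz-Ala-Ala-Asn-AMC, 20 min; IC50 from RFU/min vs concentration.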

[5] = target: T1, Clostripain (Clostridium histolyticum) (UniProt P09870); test: Inhibition of sClostridium histolyticum clostripain assessed as ratio of pseudo-first-order inhibition rate constant to inhibitor concentration; conditions: Hathewaya histolytica
T1 sequence (whole entry): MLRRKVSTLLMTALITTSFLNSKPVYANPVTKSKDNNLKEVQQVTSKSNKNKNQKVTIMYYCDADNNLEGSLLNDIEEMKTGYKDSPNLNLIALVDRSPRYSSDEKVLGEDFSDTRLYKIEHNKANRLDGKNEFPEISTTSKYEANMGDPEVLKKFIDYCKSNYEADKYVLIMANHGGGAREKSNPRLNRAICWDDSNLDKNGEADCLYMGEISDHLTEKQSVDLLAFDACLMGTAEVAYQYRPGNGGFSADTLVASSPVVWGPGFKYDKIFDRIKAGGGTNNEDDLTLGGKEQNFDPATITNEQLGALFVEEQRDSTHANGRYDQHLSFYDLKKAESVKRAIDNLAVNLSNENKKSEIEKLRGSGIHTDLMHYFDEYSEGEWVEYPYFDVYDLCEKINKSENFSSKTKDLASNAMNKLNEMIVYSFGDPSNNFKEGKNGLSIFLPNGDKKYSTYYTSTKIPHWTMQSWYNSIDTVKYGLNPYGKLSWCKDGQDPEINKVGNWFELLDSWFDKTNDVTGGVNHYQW
Method in brief: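 Clostripain activated in 8 mM DTT, then incubated with inhibitor (DMSO) in 20 mM Tris-HCl, 10 mM CaCl2, 0.005% Brij 35, 2 mM DTT, pH 7.6; aliquots taken at intervals into buffer with Cbz-Phe-Arg-AMC; fluorescence at 465 nm; pseudo-first-order kinetics.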

Caspase-6 (Homo sapiens) = target: T2, Caspase-6 (Homo sapiens) (UniProt P55212); test: Inhibition of caspase 6 assessed as ratio of pseudo-first-order inhibition rate constant to inhibitor concentration
T2 sequence (whole entry): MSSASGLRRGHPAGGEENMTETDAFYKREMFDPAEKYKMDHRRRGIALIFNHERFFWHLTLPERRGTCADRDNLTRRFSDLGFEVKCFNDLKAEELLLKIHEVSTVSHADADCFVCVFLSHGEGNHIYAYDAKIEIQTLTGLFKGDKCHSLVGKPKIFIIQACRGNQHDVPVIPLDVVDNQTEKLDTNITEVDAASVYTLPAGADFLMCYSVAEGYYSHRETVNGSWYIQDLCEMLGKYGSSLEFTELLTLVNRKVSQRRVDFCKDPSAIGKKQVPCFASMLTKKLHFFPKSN
Method in brief: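 Caspase-6 at 5 nM final, assayed in the same Pipes/NaCl/CHAPS/sucrose/DTT buffer, pH 7.2, 37 °C with Ac-Asp-Glu-Val-Asp-AMC by the progress curve method; inhibitor stocks 5 × 10^-3 to 2.42 × 10^-6 M in DMSO; rates corrected for substrate using KM 236.35 µM.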

Caspase-3 (Homo sapiens) = target: T3, Caspase-3 (Homo sapiens) (UniProt P42574); test: Inhibition of caspase 3 assessed as ratio of pseudo-first-order inhibition rate constant to inhibitor concentration
T3 sequence (whole entry): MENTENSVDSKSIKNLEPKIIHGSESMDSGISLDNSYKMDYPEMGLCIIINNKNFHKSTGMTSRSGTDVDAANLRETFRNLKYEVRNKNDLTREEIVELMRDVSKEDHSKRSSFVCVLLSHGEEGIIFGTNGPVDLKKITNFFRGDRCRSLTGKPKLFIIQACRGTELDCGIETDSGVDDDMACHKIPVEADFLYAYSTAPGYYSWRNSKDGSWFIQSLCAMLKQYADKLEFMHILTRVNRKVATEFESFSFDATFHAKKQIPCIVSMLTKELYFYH
Method in brief: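 Caspase-3 (1 nM final) preactivated 10 min at 37 °C in 40 mM Pipes, 200 mM NaCl, 0.2% CHAPS, 20% sucrose mixed 1:1 with 20 mM DTT, pH 7.2; enzyme added to inhibitor plus Ac-Asp-Glu-Val-Asp-AMC; progress curves 20 min at 37 °C (ex 360, em 465 nm); duplicates; rates corrected for substrate (KM 9.7 µM).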

[6] = target: T4, Calpain-1 catalytic subunit (Homo sapiens) (UniProt P07384); test: Inhibition of calpain 1 assessed as ratio of pseudo-first-order inhibition rate constant to inhibitor concentration
T4 sequence (whole entry): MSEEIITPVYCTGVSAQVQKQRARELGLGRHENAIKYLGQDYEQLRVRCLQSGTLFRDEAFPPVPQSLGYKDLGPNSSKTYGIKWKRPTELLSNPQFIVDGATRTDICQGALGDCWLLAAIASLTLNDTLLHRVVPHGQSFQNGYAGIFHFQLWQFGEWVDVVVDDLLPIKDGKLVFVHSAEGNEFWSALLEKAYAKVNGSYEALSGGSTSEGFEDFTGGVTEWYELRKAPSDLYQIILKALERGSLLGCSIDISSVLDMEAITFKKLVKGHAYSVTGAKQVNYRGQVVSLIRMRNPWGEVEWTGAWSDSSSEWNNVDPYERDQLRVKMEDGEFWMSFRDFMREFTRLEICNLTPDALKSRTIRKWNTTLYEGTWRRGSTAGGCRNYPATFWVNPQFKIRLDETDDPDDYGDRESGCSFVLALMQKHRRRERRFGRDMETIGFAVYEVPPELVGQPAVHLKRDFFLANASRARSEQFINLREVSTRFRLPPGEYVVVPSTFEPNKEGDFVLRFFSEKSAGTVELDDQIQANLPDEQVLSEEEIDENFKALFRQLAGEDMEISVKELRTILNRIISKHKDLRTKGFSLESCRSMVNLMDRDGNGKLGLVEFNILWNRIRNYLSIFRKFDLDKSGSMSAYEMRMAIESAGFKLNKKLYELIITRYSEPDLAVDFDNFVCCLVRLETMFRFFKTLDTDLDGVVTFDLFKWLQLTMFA

Row | Compound | Activity [1] | Ratio [2] [M⁻¹ s⁻¹] | half-life [3] [min] | pIC50 [4] | Activity [5] | Activity (Caspase-6 (Homo sapiens)) | Activity (Caspase-3 (Homo sapiens)) | Ratio [6] [M⁻¹ s⁻¹] | Activity [6] | Ratio [1] [M⁻¹ s⁻¹]
1 | C[C@H](NC(=O)OCc1ccccc1)C(=O)N[C@@H](C)C(=O)NN(CC(N)=O)C(=O)/C=C/C(=O)N(Cc1ccccc1)Cc1ccccc1 | inactive | 2 | 17 | 6.35 | inactive | inactive | inactive | < 1 | – | –
2 | C[C@H](NC(=O)OCc1ccccc1)C(=O)N[C@@H](C)C(=O)NN(CC(N)=O)C(=O)/C=C/C(=O)N(C)Cc1ccccc1 | inactive | 1 | 20 | > 9.00 | inactive | inactive | inactive | – | inactive | –
3 | C[C@H](NC(=O)OCc1ccccc1)C(=O)N[C@@H](C)C(=O)NN(CC(N)=O)C(=O)/C=C/C(=O)N(C)Cc1cccc2ccccc12 | inactive | 6 | – | 8.26 | inactive | inactive | inactive | – | inactive | –
4 | CCOC(=O)/C=C/C(=O)N(CC(N)=O)NC(=O)[C@H](C)NC(=O)[C@H](C)NC(=O)OCc1ccccc1 | – | 6 | 3.7 | 8.35 | inactive | inactive | inactive | – | inactive | < 1
